In ChEMBL document CHEMBL1140869, “Organocatalyzed highly atom economic one pot synthesis of tetrahydropyridines as antimalarials” (2009):
In brackets after ≈: the same amount, converted by molar mass.

Columns and labels:
Assay type in all cases: functional
Plasmodium falciparum [1] = experiment: Antimalarial schizonticidal activity against Plasmodium falciparum 3D7 infected erythrocytes at 5 ug/ml after 30-39 hrs
Outline: (§1)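 Schizont maturation test (WHO protocol, minor modifications): drug dilutions in complete RPMI 1640 with parasite added. Final culture was 3–4% hematocrit and 1.0–2.0% parasitized erythrocytes (>95% rings), with 0.5% AlbuMax II and 15 µM hypoxanthine. Incubated 30–39 h at 37 °C under 5% CO2. Giemsa-stained thin smears were scored for schizont maturation relative to untreated controls, giving % schizont inhibition at each concentration.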

Plasmodium falciparum [2] = experiment: Antimalarial schizonticidal activity against Plasmodium falciparum 3D7 infected erythrocytes at 2.5 ug/ml after 30-39 hrs; outline: as §1
Plasmodium falciparum [3] = experiment: Antimalarial schizonticidal activity against Plasmodium falciparum 3D7 infected erythrocytes at 1.25 ug/ml after 30-39 hrs; outline: as §1
Plasmodium falciparum [4] = experiment: Antimalarial schizonticidal activity against Plasmodium falciparum 3D7 infected erythrocytes at 10 ug/ml after 30-39 hrs; outline: as §1
Plasmodium falciparum [5] = experiment: Antimalarial schizonticidal activity against Plasmodium falciparum 3D7 infected erythrocytes at 0.39 ug/ml after 30-39 hrs; outline: as §1
Plasmodium falciparum [6] = experiment: Antimalarial activity schizonticidal against Plasmodium falciparum 3D7 infected erythrocytes at 0.05 ug/ml after 30-39 hrs; outline: as §1
Plasmodium falciparum [7] = experiment: Antimalarial schizonticidal activity against Plasmodium falciparum 3D7 infected erythrocytes at 0.78 ug/ml after 30-39 hrs; outline: as §1
Plasmodium falciparum [8] = experiment: Antimalarial schizonticidal activity against Plasmodium falciparum 3D7 infected erythrocytes at 0.19 ug/ml after 30-39 hrs; outline: as §1
Plasmodium falciparum [9] = experiment: Antimalarial schizonticidal activity against Plasmodium falciparum 3D7 infected erythrocytes at 0.09 ug/ml after 30-39 hrs; outline: as §1
Plasmodium falciparum [10] = experiment: Antimalarial schizonticidal activity against Plasmodium falciparum 3D7 infected erythrocytes after 30-39 hrs; outline: as §1

| SMILES | inhibition at 5 µg/mL (Plasmodium falciparum [1]) | inhibition at 2.5 µg/mL (Plasmodium falciparum [2]) | inhibition at 1.25 µg/mL (Plasmodium falciparum [3]) | inhibition at 10 µg/mL (Plasmodium falciparum [4]) | inhibition at 0.39 µg/mL (Plasmodium falciparum [5]) | inhibition at 0.05 µg/mL (Plasmodium falciparum [6]) | inhibition at 0.78 µg/mL (Plasmodium falciparum [7]) | inhibition at 0.19 µg/mL (Plasmodium falciparum [8]) | inhibition at 0.09 µg/mL (Plasmodium falciparum [9]) | MIC (Plasmodium falciparum [10]) |
| --- | --- | --- | --- | --- | --- | --- | --- | --- | --- | --- |
| CCOC(=O)C1=C(Nc2ccc(OC)cc2)CC(c2cccc(Cl)c2)N(c2ccc(OC)cc2)C1c1cccc(Cl)c1 (centres undefined) | 92% | 50% | 16% | 100% | – | – | – | – | – | – |
| CCOC(=O)C1=C(Nc2ccc(Cl)cc2)CC(c2cccs2)N(c2ccc(Cl)cc2)C1c1cccs1 (centres undefined) | 100% | 93% | 86% | 100% | – | – | – | – | – | – |
| COC(=O)C1=C(Nc2ccc(Cl)cc2)CC(c2ccc(Br)cc2)N(c2ccc(Cl)cc2)C1c1ccc(Br)cc1 (centres undefined) | 0% | 0% | 0% | 33% | – | – | – | – | – | – |
| COC(=O)C1=C(Nc2ccc(OC)cc2)CC(c2ccc(F)cc2)N(c2ccc(OC)cc2)C1c1ccc(F)cc1 (centres undefined) | 100% | 100% | 100% | 100% | 100% | 91% | 100% | 100% | 100% | – |
| COC(=O)C1=C(Nc2ccc(Cl)cc2)CC(c2ccc(OC)cc2)N(c2ccc(Cl)cc2)C1c1ccc(OC)cc1 (centres undefined) | 100% | 100% | 100% | 100% | 75% | 16% | 95% | 41% | 33% | – |
| COC(=O)C1=C(Nc2ccc(OC)cc2)CC(c2ccc(Br)cc2)N(c2ccc(OC)cc2)C1c1ccc(Br)cc1 (centres undefined) | 100% | 95% | 33% | 100% | – | – | – | – | – | – |
| CCOC(=O)C1=C(Nc2ccccc2)CC(c2cccnc2)N(c2ccccc2)C1c1cccnc1 (centres undefined) | 100% | 100% | 100% | 100% | 100% | 42% | 100% | 97% | 42% | – |
| CCOC(=O)C1=C(Nc2ccc(OC)cc2)CC(c2ccccc2)N(c2ccc(OC)cc2)C1c1ccccc1 (centres undefined) | 100% | 100% | 100% | 100% | 33% | 0% | 66% | 0% | 0% | – |
| COC(=O)C1=C(Nc2ccccc2)CC(c2ccccc2)N(c2ccccc2)C1c1ccccc1 (centres undefined) | 100% | 100% | 100% | 100% | 90% | 0% | 96% | 33% | 0% | – |
| COC(=O)C1=C(Nc2ccc(OC)cc2)CC(c2ccc(OC)cc2)N(c2ccc(OC)cc2)C1c1ccc(OC)cc1 (centres undefined) | 100% | 90% | 86% | 100% | – | – | – | – | – | – |
| COC(=O)C1=C(Nc2ccc(Br)cc2)CC(c2ccc(OC)cc2)N(c2ccc(Br)cc2)C1c1ccc(OC)cc1 (centres undefined) | 100% | 91% | 25% | 100% | – | – | – | – | – | – |
| COC(=O)C1=C(Nc2ccc(OC)cc2)CC(c2cccc(Cl)c2)N(c2ccc(OC)cc2)C1c1cccc(Cl)c1 (centres undefined) | 100% | 100% | 33% | 100% | – | – | – | – | – | – |
| COC(=O)C1=C(Nc2ccc(OC)cc2)CC(c2cccs2)N(c2ccc(OC)cc2)C1c1cccs1 (centres undefined) | 100% | 100% | 100% | 100% | 100% | 16% | 100% | 75% | 25% | – |
| CCN(CC)CCCC(C)Nc1ccnc2cc(Cl)ccc12 (centres undefined) [CHLOROQUINE] | 100% | 97% | 86% | 100% | 100% | 54% | 100% | 97% | 86% | 0.025 µg/mL (≈ 0.0782 µM) |
| CCOC(=O)C1=C(Nc2ccccc2)CC(c2ccccc2)N(c2ccccc2)C1c1ccccc1 (centres undefined) | 100% | 92% | 25% | 100% | – | – | – | – | – | – |
| COC(=O)C1=C(Nc2ccc(Cl)cc2)CC(c2ccc(F)cc2)N(c2ccc(Cl)cc2)C1c1ccc(F)cc1 (centres undefined) | 100% | 100% | 93% | 100% | – | – | – | – | – | – |
| COC(=O)C1=C(Nc2ccccc2)CC(c2ccc(OCc3ccccc3)cc2)N(c2ccccc2)C1c1ccc(OCc2ccccc2)cc1 (centres undefined) | 2% | 2% | 0% | 23% | – | – | – | – | – | – |
| COC(=O)C1=C(Nc2ccccc2)CC(c2ccc(Br)cc2)N(c2ccccc2)C1c1ccc(Br)cc1 (centres undefined) | 100% | 85% | 46% | 100% | – | – | – | – | – | – |
| CCOC(=O)C1=C(Nc2ccc(Cl)cc2)CC(c2ccc(Cl)cc2)N(c2ccc(Cl)cc2)C1c1ccc(Cl)cc1 (centres undefined) | 66% | 0% | 0% | 83% | – | – | – | – | – | – |
| COC(=O)C1=C(Nc2ccccc2)CC(c2ccc(OC)cc2)N(c2ccccc2)C1c1ccc(OC)cc1 (centres undefined) | 100% | 100% | 100% | 100% | 67% | 25% | 94% | 47% | 45% | – |
| COC(=O)C1=C(Nc2ccccc2)CC(c2ccc(F)cc2)N(c2ccccc2)C1c1ccc(F)cc1 (centres undefined) | 100% | 100% | 100% | 100% | 100% | 16% | 100% | 75% | 33% | – |
| COC(=O)C1=C(Nc2ccccc2)CC(c2cccc(Cl)c2)N(c2ccccc2)C1c1cccc(Cl)c1 (centres undefined) | 81% | 81% | 46% | 100% | – | – | – | – | – | – |
